From PubChem
Most compounds without a hit are left out; they make up all but 2.6% or so of the library.
PolyA inh: yeast polyadenylation inhibition. S. cerevisiae SKY197-pL101 polyadenylation reporter, beta-gal luminescence; efflux-impaired pdr1/pdr3 knockout yeast; score 100 = 6 SD above DMSO. activity score, % at 12 µM. 0.02% of 300,000 active. AID 1875;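 active = lowest replicate activity score at least 50, where 100 means six control SD above control mean; inconclusive = lowest score under 50 but half or more replicates reach 50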;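 note: yeast exposed to compound for 9 h at 30 °C; higher score means more reporter readthrough which indicates perturbed polyadenylation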
CHT block: inhibits the human high affinity choline transporter; B-score at 10 µM; 0.86% of 310,000 active; Q9GZV3; CHT-expressing cells, membrane potential dye, choline response; active compounds read low;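 active = B-score over 3 SD under the library average, and starting fluorescence ratio not unusually high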;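 note: choline stimulus applied at its EC90 after an EC20 pre-addition; B-score computed on integrated fluorescence ratio after choline addition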
Target sequence (Q9GZV3 whole entry, looked up): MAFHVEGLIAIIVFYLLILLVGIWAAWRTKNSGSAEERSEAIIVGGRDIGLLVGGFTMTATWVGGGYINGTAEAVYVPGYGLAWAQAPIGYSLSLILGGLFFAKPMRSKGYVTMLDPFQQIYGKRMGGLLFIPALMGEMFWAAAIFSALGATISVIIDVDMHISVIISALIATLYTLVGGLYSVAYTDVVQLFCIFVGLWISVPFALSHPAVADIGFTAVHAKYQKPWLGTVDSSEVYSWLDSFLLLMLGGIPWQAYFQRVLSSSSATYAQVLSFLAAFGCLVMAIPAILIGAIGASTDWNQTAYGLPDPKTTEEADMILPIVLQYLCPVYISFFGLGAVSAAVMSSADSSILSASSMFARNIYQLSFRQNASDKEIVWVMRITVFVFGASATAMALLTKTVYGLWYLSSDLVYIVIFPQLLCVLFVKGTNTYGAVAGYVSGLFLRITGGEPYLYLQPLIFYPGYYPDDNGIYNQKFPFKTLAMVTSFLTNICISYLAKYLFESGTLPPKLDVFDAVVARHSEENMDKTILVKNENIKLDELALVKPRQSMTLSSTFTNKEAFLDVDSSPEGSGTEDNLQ
T cruzi repl: T. cruzi replication inhibition; T. cruzi beta-gal in NIH3T3, luminescence, 90 h; inhibition, % (no concentration beside the values); 1.4% of 300,000 active;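 active = mean inhibition across valid replicates above about 55%, limit read from the data; inconclusive = mean below that limit but half or more replicates reach it; inactive = mean below it, under half of replicates reach it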;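 note: signal also drops with host cell toxicity which is not excluded here; higher percent means less beta-gal luminescence so fewer parasites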
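Incubation – ≥90 h infection period, 3 h prior cell attachment · System – NIH/3T3 fibroblasts plus reporter T. cruzi · Doses – compound pinned at 50 nL/well, DMSO · Read-out basis – percent inhibition of parasite-derived β-gal signal · Signal – luminescent β-galactosidase signal after 60 min lysis · Also added – 5000 T. cruzi trypomastigotes/well · Medium – Low-serum DMEM with 2% FBS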
CHT PAM: allosterically activates the human high affinity choline transporter; 0.49% of 310,000 active; CHT-expressing cells, membrane potential dye, choline EC20; active compounds read high; LV-AA mutant CHT in HEK293 cells; B-score at 10 µM;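 active = initial fluorescence not abnormally high and integrated response B-score, plate-corrected, over 3 SD above library mean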
Of the large screens only hits and unclear results are named; the others gave an inactive call.

CCN(CC(=O)Nc1ccc(NC(C)=O)cc1)C(=O)Cc1ccc(S(=O)(=O)N2CCOCC2)s1	none
COC(=O)c1ccc(-n2c(CCC(=O)O)ccc2-c2ccccc2)cc1	none
Cc1ccc(NC2CCCN(C(=O)CSc3ccncc3)C2)cc1C (stereo not given)	T cruzi repl 56
OCCCNc1c2ccccc2nc2ccccc12	T cruzi repl 70
O=C(Nc1cc(C(F)(F)F)ccc1N1CCOCC1)c1ccc[n+]([O-])c1	none
COC(=O)N/N=C/c1cc(C)n(-c2ccc(F)cc2)c1C	none
O=C1NC2(CCCC2)C(=O)N1CC(=O)N(Cc1ccccc1)c1ccccc1	none
COC(CNC(=O)C1CCN(S(=O)(=O)c2cccc3nsnc23)CC1)OC	none
Cc1cc(C)c2nc(-c3ccncc3)cc(C(=O)N3CCN(Cc4ccccc4Cl)CC3)c2c1	T cruzi repl 61
O=C(NCc1ccc2c(c1)OCO2)c1ccc(CSCc2ccc(Cl)cc2)o1	none
O=C1NC(=O)/C(=C/c2ccc(-c3cc(C(=O)O)ccc3Cl)o2)S1	none
O=S1(=O)C=C(Sc2nc3ccccc3s2)c2ccccc21	T cruzi repl 69
O=C(Nc1ccc2c(c1)OCO2)c1cc(-c2cccc(O)c2)on1	none
O=C(NCC1COc2ccccc2O1)c1ccc(NC(=O)C(c2ccccc2)c2ccccc2)cc1 (stereo not given)	T cruzi repl 85
COc1ccc(CN(C)C(=O)c2ccccc2Sc2ccccc2C#N)cc1OC	none
N#Cc1ccccc1Cn1cc(/C=N/Nc2ccc([N+](=O)[O-])cn2)c2ccccc21	T cruzi repl 64
O=S(=O)(c1ccccc1)N1CCN(CCc2ccccc2)CC1	none
O=C(Cn1nc2ccccc2n1)N/N=C/c1ccc(F)cc1	none
Clc1ccc2c(N/N=C/c3ccccc3Br)ccnc2c1	T cruzi repl 55
Cc1[nH]n(-c2ccc(Br)cc2)c(=O)c1/C=N/NC(=O)c1ccccc1	CHT block -5.4
O=C1C(=O)N(Cc2ccncc2)C(c2ccccc2F)/C1=C(\O)c1ccc2c(c1)OCCO2 (stereo not given)	none
Cc1ccc(Nc2nc(-c3cccnc3)cs2)cc1Cl	T cruzi repl 59
COc1ccccc1Nc1nc(N)nc(CSC(=S)N2CCN(c3ccccc3)CC2)n1	T cruzi repl 63
C=CCc1cccc2cc(C(=O)Nc3cccc(C(=O)O)c3)c(=O)oc12	CHT block -6.5
N#C/C(=N\Nc1ccccc1)C(N)=S	none
COc1ccc(C(=O)NCC(=O)OCC(=O)Nc2cccc(S(=O)(=O)N3CCCC3)c2)cc1	none
COc1ccc(-c2cc(C(=O)Nc3cccc(S(=O)(=O)NCc4ccco4)c3)c3ccccc3n2)cc1OC	T cruzi repl 60
Cc1ccc(-c2cc(C(F)F)n3ncc(C(=O)N4CCc5ccccc5C4)c3n2)cc1	T cruzi repl 58
CCn1c(SCC(=O)Nc2sc3c(c2C#N)CCC(C(C)(C)C)C3)nnc1-c1ccco1 (stereo not given)	none
COc1ccc(CNC(=O)C2CCCN(Cc3nc(-c4cccc(C)c4)oc3C)C2)cc1 (stereo not given)	T cruzi repl 56
O=C(c1cc(-c2cccnc2)nc2ccc(Br)cc12)N1CCN(c2ncccn2)CC1	none
CN(Cc1ccccc1)CC(O)COc1ccc(CNCCc2ccncc2)cc1 (stereo not given)	T cruzi repl 66
O=C(NC1CCCC1)c1cc(-c2ccc(Cl)cc2)on1	none
COc1ccc(-n2nc(C(=O)NCC(=O)N3CCCC3)c3ccccc3c2=O)cc1Cl	none
COCc1cc(=O)[nH]c(N2CCN(Cc3ccc4c(c3)OCO4)CC2)n1	none
Brc1cccc(-c2nc3cccnc3nc2-c2cccc(Br)c2)c1	none
O=C(c1cc(-c2ccncc2)nc2ccc(Br)cc12)N1CCN(Cc2ccc3c(c2)OCO3)CC1	T cruzi repl 79
CCOc1ccc(N(CC(=O)NCCC2=CCCCC2)S(=O)(=O)c2ccccc2)cc1	T cruzi repl 62
CCOC(=O)C1=C(N)Oc2ccc3ccccc3c2C1c1cccnc1 (stereo not given)	T cruzi repl 57
CCOc1cc(CNCCCN2CCOCC2)ccc1OCC(=O)NC(C)(C)C	T cruzi repl 63
COc1ccccc1-c1cc(C(=O)NC2CCN(C)CC2)c2ccc(Cl)c(C)c2n1	T cruzi repl 59
COC(=O)Nc1nc(-c2cc(Cl)ccc2Cl)cs1	T cruzi repl 80
O=C(Cn1cnc2cc([N+](=O)[O-])ccc2c1=O)Nc1ccc2c(c1)CCC2	T cruzi repl 64
O=c1n(-c2ccccc2)c(=O)n2n1CC(O)C2	none
CC(C)c1ccc(/C=C/C2=NNC(=O)CC2)cc1	none
CCN(CC)c1ccc([C@H]2[C@@H]3CCCC[C@]3(O)CCN2CC(=O)NCc2ccco2)cc1	none
Cc1ccc(CNC(=O)CCC2CCCN(Cc3ccc4cccc(F)c4n3)C2)o1 (stereo not given)	T cruzi repl 61
O=[N+]([O-])c1cc(Oc2cccnc2)cc([N+](=O)[O-])c1	T cruzi repl 61
O=C(Cc1ccc(Cl)cc1)Nc1ccc(S(=O)(=O)Nc2cnc3ccccc3n2)cc1	none
Oc1[nH]c2ccccc2c1N=Nc1nc2ccccc2s1	none
O=C(CCc1ccncc1)N1CCCC(Nc2ccc(F)c(F)c2)C1 (stereo not given)	none
Cc1cccc(-n2c(SCc3ccc([N+](=O)[O-])cc3)nnc2-c2c[nH]c3ccccc23)c1	T cruzi repl 66
Cc1ccc2[nH]c(O)c(N=Nc3nc4ccccc4s3)c2c1	T cruzi repl 61
CN1CCN(S(=O)(=O)c2ccc(NC(=O)COc3ccccc3)cc2)CC1	none
Cc1cc(Nc2cccc(Cl)c2)nc(NCc2ccccc2)n1	T cruzi repl 58
O=[N+]([O-])c1ccc(Sc2cccc3cccnc23)c2cccnc12	T cruzi repl 86
CCOc1ccc(CN2CCN(Cc3cccc4c3OCO4)CC2CCO)cc1 (stereo not given)	T cruzi repl 97
CCCCc1ccc(NC(=O)C(=O)NCCN2CCN(C(=O)c3ccc([N+](=O)[O-])cc3)CC2)cc1	none
O=C(c1cccc(Cl)c1)N1CCN(Cc2ccc3c(c2)OCO3)CC1	none
Cc1ccc2sc(N(CCCN(C)C)C(=O)c3ccc(S(=O)(=O)N(C)C4CCCCC4)cc3)nc2c1C	T cruzi repl 59
O=C(CCl)N1N=C(c2cccs2)CC1c1ccco1 (stereo not given)	T cruzi repl 83
Cc1c(C)n(CC(O)CN2CCCCC2)c2ccccc12 (stereo not given)	none
Cn1c(=O)cc(SCC(=O)NCC2CCCO2)c2ccc(Cl)cc21 (stereo not given)	none
C/C(=N\N=C(N)N)c1cc(Cl)ccc1Cl	none
O=C1c2cccc3c(O)ccc(c23)C(=O)N1c1ccc(Cl)cc1	none
CCSc1nnc(NC(=O)C(CC)(C(F)(F)F)C(F)(F)F)s1	CHT block -5.2
CC(=Nc1ccc(Br)cc1)c1sc2ccccc2c1O	T cruzi repl 60
Cc1ccc(C(C)C)c(OCC(=O)NN=C(CCl)CCl)c1	none (no result: T cruzi repl)
